Experimental data from paper PMC10432377 (Journal of Applied Glycoscience, 2023).

What was measured:
Assay type in all cases: biochemical, Lacticaseibacillus casei
Conditions in all cases: 80 mM sodium acetate pH 4.0, 37 °C
LBCZ_0230 [1] = test: D-galactose release, L-arabinose/D-galactose assay kit
Outline: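 Recombinant C-terminally His6-tagged enzyme was expressed in E. coli BL21(DE3) and Ni²⁺-affinity purified. Lacto-N-biose I or galacto-N-biose at 0.1-2 mM was reacted with enzyme at 37 °C for 10 min. Reactions were stopped at 80 °C for 3 min and D-galactose was quantified. Km came from Michaelis-Menten nonlinear regression, as mean ± SD of three independent experiments.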

LBCZ_0230 [2] = test: o-nitrophenol release, A400
Outline: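 The enzyme was C-terminally His6-tagged, expressed in E. coli BL21(DE3) and purified on Ni²⁺ affinity. Protein was quantified by amino acid analysis. o-Nitrophenyl β-D-galactopyranoside at 0.05-1 mM was incubated with enzyme at 37 °C for 10 min and stopped with 1 M Na₂CO₃. Released o-nitrophenol was read at A400. Km was fitted by nonlinear Michaelis-Menten regression from three independent experiments (mean ± SD).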

LBCZ_0230 [3] = test: p-nitrophenol release, A400
Outline: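 Purified recombinant His6-tagged enzyme (E. coli BL21(DE3), Ni²⁺ column) was assayed on p-nitrophenyl β-D-galactopyranoside over 0.0125-0.5 mM. Incubation ran at 37 °C for 10 min and was quenched with 1 M Na₂CO₃. p-Nitrophenol was measured at A400. Km was obtained by nonlinear Michaelis-Menten fitting, as mean ± SD of three independent experiments.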

| Km (LBCZ_0230 [1]) | Structure (SMILES) | also measured |
| --- | --- | --- |
| 707 ± 18 µM | CC(=O)N[C@H]1C(O)O[C@H](CO)[C@H](O)[C@@H]1O[C@@H]1O[C@H](CO)[C@H](O)[C@H](O)[C@H]1O (stereo partly shown) [GNB] | – |
| 238 ± 5 µM | CC(=O)N[C@H]1C(O)O[C@H](CO)[C@@H](O)[C@@H]1O[C@@H]1O[C@H](CO)[C@H](O)[C@H](O)[C@H]1O (stereo partly shown) [LNB] | – |
| – | O=[N+]([O-])c1ccccc1O[C@@H]1O[C@H](CO)[C@H](O)[C@H](O)[C@H]1O [oNPGal] | Km (LBCZ_0230 [2]): 50.1 ± 2.3 µM |
| – | O=[N+]([O-])c1ccc(O[C@@H]2O[C@H](CO)[C@H](O)[C@H](O)[C@H]2O)cc1 [pNPGal] | Km (LBCZ_0230 [3]): 20.9 ± 1.3 µM |
